Measured values: ChEMBL document CHEMBL4425094, “Novel Benzo[a]quinolizidine Analogs Induce Cancer Cell Death through Paraptosis and Apoptosis” (J Med Chem, 2016)
pIC50: −log10 of the molar value. Calls of active or inactive are those of the source. The calls are words filed in the database; no cut-off is given here.

Columns and labels:
DU-145 = experiment: Cytotoxicity against human DU145 cells assessed as cell growth inhibition after 24 hrs by MTT assay; type: functional, cell-based; conditions: DU-145, 24 h
Method in brief: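 Cells seeded 24 h in RPMI 1640 + 10% FBS. RWPE-1 was kept in K-SFM with bovine pituitary extract and EGF. Cells then exposed to compounds for 24 h at 37 °C, 5% CO2, with DMSO vehicle and docetaxel as positive control. MTT added for 4 h, absorbance read at 570 nm. Triplicate runs, IC50 reported as mean of three experiments.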

PC-3 [1] = experiment: Induction of autophagy in human PC3 cells assessed as conversion of LC3B1 to LC3B2 after 24 hrs by Western blot analysis; type: functional, cell-based
Method in brief: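 PC3 cells in RPMI 1640 with 10% FBS, treated with compound for timed intervals. DMSO vehicle control. Lysis in RIPA buffer, 40 μg protein per lane on SDS-PAGE, transfer to nitrocellulose. Primary antibodies overnight at 4 °C, HRP-secondary 45 min, ECL detection. GAPDH or β-actin used as loading control.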

PC-3 [2] = experiment: Induction of autophagy in human PC3 cells transfected with LC3-targeting siRNA assessed as vacuole formation at 1 uM after 24 hrs by phase-contrast microscopic analysis; type: functional, cell-based
Method in brief: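 PC3 cells plated at 20−30% confluency, then transfected 24 h later with 50 nM LC3-targeting or scrambled siRNA by lipofection. After 48 h they were exposed to 1 μM agent for a further 24 h, followed by phase-contrast imaging and Western blotting.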

PC-3 [3] = experiment: Cytotoxicity in human PC3 cells assessed as reduction in cell viability incubated for 22 hrs after ER stress inhibitor 4-PBA exposure for 2 hrs by MTT assay; type: functional, cell-based
Method in brief: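 PC3 cells pretreated 2 h with 4-PBA (100 μM), then compound added for a further 22 h. Viability measured by MTT. GRP78 assessed by Western blot, along with XBP1 mRNA splicing analysis. Morphology by phase contrast.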

PC-3 [4] = experiment: Induction of apoptosis in human in human PC3 cells assessed as reduction in cell viability in presence of pan-caspase inhibitor Z-VAD-fmk by MTT assay; type: functional, cell-based
Method in brief: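 PC3 cells pretreated with Z-VAD-fmk (10 μM) or Ac-DEVD-CHO (50 μM) before compound exposure. Viability read by MTT at 570 nm. Significance tested against control by Student's t test.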

PC-3 [5] = experiment: Growth inhibition of human PC3 cells at IC30 in presence of bortezomib by MTT assay; type: functional, cell-based
Method in brief: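 PC3 cells incubated with increasing concentrations of compound combined with a second agent (bortezomib or partner compound). Viability determined, combination index calculated: CI < 1 synergism, = 1 additive, > 1 antagonism.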

PC-3 [6] = experiment: Induction of cell cycle arrest in human PC3 cells assessed as accumulation in G0/G1 phase at 0.5 uM after 24 hrs by […]propidium iodide based flow cytometric analysis (reference value: 43.5 to 62.5 %); type: functional
PC-3M [7] = experiment: Antitumor activity against human PC3M-lluc-C6 cells xenografted in athymic Balb/c mouse assessed as decrease in tumor burden by measuring photon intensity at 15 mg/kg, ip measured on day 9 by bioluminescence method (reference value: 6.501 x 10^9 photons/s/cm2); type: functional
PC-3 [8] = experiment: Induction of apoptosis in human PC3 cells assessed as necrotic cells at 0.5 uM after 24 hrs by Annexin V-FITC/propidium iodide based flow cytometric analysis (reference value: 1.1 %); type: functional
Method in brief: (§1)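 PC3 cells exposed to 0.5, 1 or 2 μM for 24 h, then stained with Annexin V-FITC and PI and analyzed by FACSCalibur flow cytometry. Populations assigned as necrotic (Annexin V−/PI+), late apoptotic (double positive), normal (Annexin V−/PI−) and early apoptotic (Annexin V+/PI−). DMSO vehicle control.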

PC-3 [9] = experiment: Induction of apoptosis in human PC3 cells assessed as early apoptotic cells at 1 uM after 24 hrs by Annexin V-FITC/propidium iodide based flow cytometric analysis (reference value: 2.3 %); type: functional; method in brief: as §1
PC-3 [10] = experiment: Induction of cell cycle arrest in human PC3 cells assessed as accumulation in G0/G1 phase at 1 uM after 24 hrs by […]propidium iodide based flow cytometric analysis (reference value: 43.5 to 62.5 %); type: functional
PC-3 [11] = experiment: Induction of apoptosis in human PC3 cells assessed as viable cells at 2 uM after 24 hrs by Annexin V-FITC/propidium iodide based flow cytometric analysis (reference value: 95.4 %); type: functional; conditions: PC-3, 24 h, read-out: Activity; method in brief: as §1
PC-3 [12] = experiment: Growth inhibition of human PC3 cells at IC30 in presence of […] by MTT assay; type: functional
PC-3M [13] = experiment: Induction of ER stress i in human PC3M-lluc-C6 cells xenografted in athymic Balb/c mouse assessed as increase in GRP78 protein levels at 15 mg/kg, ip administered every 2 days for 18 days by Western blot and immunohistochemical staining method; type: functional, organism-based
Method in brief: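 Tumor tissue from PC3M-luc-C6 xenografts in BALB/c-nu mice dosed 15 mg/kg i.p. every 2 days. GRP78 measured by Western blot and by immunohistochemistry (anti-GRP78 1:500 overnight at 4 °C, HRP/DAB, hematoxylin counterstain).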

PC-3 [14] = experiment: Induction of apoptosis in human PC3 cells assessed as late apoptotic cells at 1 uM after 24 hrs by Annexin V-FITC/propidium iodide based flow cytometric analysis (reference value: 1.1 %); type: functional; method in brief: as §1
PC-3 [15] = experiment: Induction of autophagy in human PC3 cells assessed as vacuole formation at 1 uM after 24 hrs in presence of […] inhibitor E-64d by phase-contrast microscopic analysis; type: functional, cell-based
Method in brief: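 PC3 cells were pretreated with the autophagy inhibitor (3-MA or E64d), then exposed to 1 μM test agent for 24 h. Morphology was imaged by phase-contrast microscopy, and viability was read by MTT at 570 nm. Comparison was against agent-only cells.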

## Cc1cc(C)cc(COc2cc3c(cc2OCc2cc(C)cc(C)c2)[C@@H]2C[C@H](O)C[C@@H](C)N2CC3)c1 (racemic)
DU-145
  pIC50: 5.71
PC-3 [1]
  Activity: Active
PC-3 [2]
  Activity: inactive
PC-3 [3]
  Activity: inactive
PC-3 [4]
  Activity: inactive
PC-3 [5]
  growth inhibition (GI): Active
PC-3 [6]
  Activity: 63.8 - 70.2%
PC-3M [7]
  Activity: 2.45 ×10⁹ /s/cm2
PC-3 [8]
  Activity: 1%
PC-3 [9]
  Activity: 5.9%
PC-3 [10]
  Activity: 65.1 - 78%
PC-3 [11]
  viability at 2 µM: 40%
PC-3 [12]
  growth inhibition (GI): 54%
PC-3M [13]
  Activity: Active
PC-3 [14]
  Activity: 2.6%
PC-3 [15]
  Activity: Active
